For series [1], the target named is Cyclin-dependent kinase 4 (Homo sapiens, UniProt P11802). Kind of series: Inhibition of Cyclin-dependent kinase 4.
Series [2] in a line: T 1/2 at a dose of 10 mg/Kg administered perorally in female hanover-wistar rat. Type of series: ADME, organism-based. Conditions: in vivo, po. The method in brief: (§1)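 Female Wistar/Han rats (180–220 g, n=3 per regime) received a single 10 mg/kg oral suspension in 0.9% NaCl, 0.5% Na-CMC, 0.4% polysorbate 80 and 0.9% benzyl alcohol. Blood was taken at 1, 3, 6, 8 and 24 h by orbital sinus or cardiac puncture. Plasma drug was measured by LC/MS after acetonitrile precipitation; the comparison arm was a 10 mg/kg IV bolus.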

Series [3] has as its target Vascular endothelial growth factor receptor 2 (Homo sapiens, UniProt P35968). Kind of series: Inhibition of Vascular endothelial growth factor receptor 2.
A further series addresses MAP kinase p38 (Homo sapiens, UniProt O15264+Q15759+Q16539+P53778). The series can be described thus: Inhibition of LPS-induced p38-related IL1-beta production in human white blood cells. In kind it is functional, cell-based. The method in brief: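 Heparinized whole blood from donors medication-free for at least 14 days. Compounds came from a 6 mM DMSO stock, six 3-fold serial dilutions in DMSO, then diluted 1/20 in RPMI and run in triplicate. Blood was preincubated with compound 30 min at 37 °C, then stimulated with E. coli 0127:B8 LPS at 0.5 μg/mL final overnight at 37 °C, 5% CO₂. Plasma IL-1β was measured by ELISA.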

In a further series the target is Protein kinase C (PKC). Kind of series: Inhibition of Protein kinase C. Type of series: protein assay.
The target in series [4] is T1, Interleukin-1 receptor-associated kinase 4 (Homo sapiens, UniProt Q9NWZ3).
T1 sequence (Q9NWZ3 whole entry): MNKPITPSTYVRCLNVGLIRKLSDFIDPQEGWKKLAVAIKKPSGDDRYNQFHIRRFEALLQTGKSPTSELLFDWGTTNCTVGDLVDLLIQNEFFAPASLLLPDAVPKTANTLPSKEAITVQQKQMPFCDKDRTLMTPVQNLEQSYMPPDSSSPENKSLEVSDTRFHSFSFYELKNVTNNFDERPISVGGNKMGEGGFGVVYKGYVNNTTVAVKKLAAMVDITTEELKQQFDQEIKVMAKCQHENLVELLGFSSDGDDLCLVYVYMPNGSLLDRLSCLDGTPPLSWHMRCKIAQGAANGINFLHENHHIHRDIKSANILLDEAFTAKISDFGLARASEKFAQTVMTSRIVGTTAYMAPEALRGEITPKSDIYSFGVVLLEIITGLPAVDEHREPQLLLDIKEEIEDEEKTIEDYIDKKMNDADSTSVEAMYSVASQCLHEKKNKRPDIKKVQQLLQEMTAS
Kind of series: Inhibition of Interleukin-1 receptor-associated kinase-4.

The species named for another series is Rattus norvegicus. The series can be described thus: Effective dose against LPS stimulated TNF alpha production in rats. Type of series: functional. In a few lines: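 Female Wistar/Han rats, 8 per group, were dosed orally at −30 min with compound in CMC vehicle (0.9% NaCl, 0.5% Na-CMC, 0.4% polysorbate 80, 0.9% benzyl alcohol) or with vehicle alone. LPS 50 μg/kg was given ip at 0 h. At 1.5 h, blood was taken by cardiocentesis after CO₂ euthanasia, and serum TNFα was measured by ELISA against vehicle controls.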

The target in series [5] is Cyclin-dependent kinase 2 (Homo sapiens, UniProt P24941). The series can be described thus: Inhibition of Cyclin-dependent kinase 2.
A short description of series [6]: T max at a dose of 10 mg/Kg administered perorally in female hanover-wistar rat. Type of series: ADME, organism-based. Particulars: in vivo, po. The method in brief: as §1

This note sets out measurements from ChEMBL document CHEMBL1145138, “Design and synthesis of 4-azaindoles as inhibitors of p38 MAP kinase” (J Med Chem, 2003).

Vascular endothelial growth factor receptor 2, sequence (P35968 whole entry): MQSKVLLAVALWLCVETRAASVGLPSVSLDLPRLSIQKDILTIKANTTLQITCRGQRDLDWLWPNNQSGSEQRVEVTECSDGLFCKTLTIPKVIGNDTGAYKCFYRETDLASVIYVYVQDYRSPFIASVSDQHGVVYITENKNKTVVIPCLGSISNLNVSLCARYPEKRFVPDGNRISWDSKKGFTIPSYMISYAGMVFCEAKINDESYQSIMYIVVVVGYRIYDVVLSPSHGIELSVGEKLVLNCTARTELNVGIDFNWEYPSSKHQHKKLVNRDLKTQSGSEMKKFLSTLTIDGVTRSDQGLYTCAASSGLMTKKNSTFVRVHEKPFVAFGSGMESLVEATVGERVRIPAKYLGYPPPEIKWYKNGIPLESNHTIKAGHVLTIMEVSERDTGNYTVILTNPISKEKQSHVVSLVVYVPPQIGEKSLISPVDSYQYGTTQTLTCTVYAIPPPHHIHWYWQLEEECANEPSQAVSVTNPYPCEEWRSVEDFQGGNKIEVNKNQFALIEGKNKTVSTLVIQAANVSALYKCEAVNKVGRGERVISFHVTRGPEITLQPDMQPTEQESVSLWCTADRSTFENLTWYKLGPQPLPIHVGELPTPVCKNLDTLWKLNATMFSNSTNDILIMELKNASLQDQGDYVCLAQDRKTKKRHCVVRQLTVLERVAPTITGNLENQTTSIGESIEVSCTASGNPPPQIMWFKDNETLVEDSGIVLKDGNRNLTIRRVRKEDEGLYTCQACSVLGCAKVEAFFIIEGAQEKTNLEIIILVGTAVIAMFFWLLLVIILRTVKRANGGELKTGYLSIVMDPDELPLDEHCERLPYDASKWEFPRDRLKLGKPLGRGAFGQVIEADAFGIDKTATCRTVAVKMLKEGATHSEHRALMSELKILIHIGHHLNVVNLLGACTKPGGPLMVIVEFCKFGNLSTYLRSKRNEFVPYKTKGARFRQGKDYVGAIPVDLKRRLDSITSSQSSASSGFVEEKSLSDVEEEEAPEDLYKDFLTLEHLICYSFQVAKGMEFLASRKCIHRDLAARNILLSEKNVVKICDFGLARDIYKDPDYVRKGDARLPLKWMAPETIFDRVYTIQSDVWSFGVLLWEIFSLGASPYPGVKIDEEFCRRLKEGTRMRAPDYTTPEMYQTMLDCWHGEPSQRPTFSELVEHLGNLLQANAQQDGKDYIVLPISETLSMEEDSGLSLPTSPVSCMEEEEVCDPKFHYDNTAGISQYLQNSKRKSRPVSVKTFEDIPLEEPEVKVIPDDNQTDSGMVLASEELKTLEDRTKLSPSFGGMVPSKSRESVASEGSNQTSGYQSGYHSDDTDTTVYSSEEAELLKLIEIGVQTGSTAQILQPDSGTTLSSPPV
Cyclin-dependent kinase 4, sequence (P11802 whole entry): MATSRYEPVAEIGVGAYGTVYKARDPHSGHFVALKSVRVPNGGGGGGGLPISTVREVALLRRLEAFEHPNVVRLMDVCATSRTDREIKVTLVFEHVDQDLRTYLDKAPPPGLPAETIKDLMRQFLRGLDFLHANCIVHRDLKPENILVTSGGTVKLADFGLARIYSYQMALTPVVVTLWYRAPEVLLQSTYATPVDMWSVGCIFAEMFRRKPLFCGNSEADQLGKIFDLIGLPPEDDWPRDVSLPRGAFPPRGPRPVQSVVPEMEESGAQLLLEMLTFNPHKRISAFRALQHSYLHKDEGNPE

The term IC50 denotes the concentration at which inhibition is half-maximal. Lower therefore signals greater potency in that assay. In general, half-life refers to how long it takes for the measured level to halve. Lower therefore signals rapid decline. As a reminder, the ED50 is the dose that gives a 50% effect, or the effect in half of the subjects. Low values mean greater potency, high ones weaker potency. The Tmax is the time at which the peak concentration occurs. Turning to `C[C@H](O)CNc1cc(-c2[nH]c3cccnc3c2-c2ccc(F)cc2)ccn1`, the IC50 is above 25 µM in series [1]; above 10 µM in [3]; 0.21 µM on MAP kinase p38; above 10 µM against Protein kinase C (PKC); above 30 µM in [4]; above 25 µM in [5]. For the same compound, the half-life in series [2] is 1.5 h. Also, the ED50 in the series listed under Rattus norvegicus was found to be 2 mg/kg. In series [6], the time of peak concentration (Tmax) amounted to 1 h.
